Laboratory results from ChEMBL document CHEMBL2086311, “UDP made a highly promising stable, potent, and selective P2Y6-receptor agonist upon introduction of a boranophosphate moiety” (Bioorg Med Chem, 2012).
The source made the active and inactive calls. The calls are words filed in the database; no cut-off is given here.

Columns and labels:
P2Y purinoceptor 6 [1] = target: T1, P2Y purinoceptor 6 (Homo sapiens, UniProt Q15077); assay: Ratio of UDP EC50 to compound EC50 for human GFP-tagged P2Y6 receptor
Summary of the method: (§1)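 Human P2Y6 receptor-GFP construct stably expressed in 1321N1 astrocytoma cells (no endogenous P2X/P2Y). Cells loaded with 2 µM fura-2/AM plus 0.02% pluronic acid in Na-HBS (pH 7.4), 30 min, 37 °C. Superfused at 37 °C with nucleotide, usually 10^-8 M to at least 10^-5 M. [Ca2+]i read as 340/380 nm excitation ratio, emission 510 nm. EC50 from concentration–response curves.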

P2Y purinoceptor 4 [2] = target: T2, P2Y purinoceptor 4 (Homo sapiens, UniProt P51582); assay: Agonist activity at human GFP-tagged P2Y4 receptor expressed in human 1321N1 cells assessed as intracellular calcium mobilization up to 100 uM by fura2/AM-based fluorescence spectrophotometry; assay type: functional, cell-based
Summary of the method: (§2)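 Human P2Y2, P2Y4 or P2Y6 receptors with GFP fusion, stably expressed in 1321N1 astrocytoma cells (no endogenous P2X/P2Y), selected with 0.5 mg/mL G418. Cells on coverslips at ~80% density were loaded with 2 µM fura 2/AM plus 0.02% pluronic acid in Na-HBS pH 7.4 for 30 min at 37 °C. Nucleotide was superfused at 37 °C, usually 10^-8 to ≥10^-5 M, sometimes to 10^-4 M. Read-out was 340/380 nm excitation ratio at 510 nm emission. Values are mean maximal amplitude ± SE.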

[3] = target: P2Y purinoceptor 2 (Homo sapiens) (UniProt P41231); assay: Agonist activity at human GFP-tagged P2Y2 receptor expressed in human 1321N1 cells assessed as intracellular calcium mobilization up to 100 uM by fura2/AM-based fluorescence spectrophotometry; assay type: functional, cell-based; summary of the method: as §2
P2Y purinoceptor 6 [4] = target: T1, P2Y purinoceptor 6; assay: Agonist activity at human GFP-tagged P2Y6 receptor expressed in human 1321N1 cells assessed as intracellular calcium mobilization by fura2/AM-based fluorescence spectrophotometry; assay type: functional, cell-based; summary of the method: as §2
[5] = Agonist activity at P2Y6 receptor in New Zealand White rabbit osteoclasts assessed as intracellular calcium mobilization by fura2-based microfluorimetric technique; assay type: functional, cell-based; conditions: Oryctolagus cuniculus
P2Y purinoceptor 6 [6] = target: T1, P2Y purinoceptor 6; assay: Agonist activity at human P2Y6 receptor; assay type: functional; summary of the method: as §1
[7] = Half life in human serum by HPLC analysis; assay type: ADME, cell-free
Summary of the method: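 Compound (0.1 mg) incubated with human blood serum and RPMI-1640 medium at 37 °C for 0–24 h. Samples taken at 0.5–12 h intervals, heated to 80 °C for 30 min, treated with CM Sephadex and extracted with chloroform. Analysed by reverse-phase HPLC. Degradation from peak integration, corrected against a serum-free control given the same workup.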

[8] = Half life in KCl/HCl buffer by 31P-NMR analysis at pH 1.4; assay type: physicochemical
Summary of the method: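 Sodium salt dissolved in KCl/HCl buffer pH 1.4 containing D2O, held at 37 °C. 31P NMR spectra taken at 15 min, 1 h or 24 h intervals, about every 24 h in multi-day runs. Hydrolysis rate taken from change in integration of one starting-material phosphate signal over time, fit to a pseudo-first-order model.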

P2Y purinoceptor 4 [9] = target: T2, P2Y purinoceptor 4; assay: Agonist activity at human GFP-tagged P2Y4 receptor expressed in human 1321N1 cells assessed as intracellular calcium mobilization by fura2/AM-based fluorescence spectrophotometry; assay type: functional, cell-based; summary of the method: as §2

T2 sequence (P51582 whole entry, the tested form may be a part): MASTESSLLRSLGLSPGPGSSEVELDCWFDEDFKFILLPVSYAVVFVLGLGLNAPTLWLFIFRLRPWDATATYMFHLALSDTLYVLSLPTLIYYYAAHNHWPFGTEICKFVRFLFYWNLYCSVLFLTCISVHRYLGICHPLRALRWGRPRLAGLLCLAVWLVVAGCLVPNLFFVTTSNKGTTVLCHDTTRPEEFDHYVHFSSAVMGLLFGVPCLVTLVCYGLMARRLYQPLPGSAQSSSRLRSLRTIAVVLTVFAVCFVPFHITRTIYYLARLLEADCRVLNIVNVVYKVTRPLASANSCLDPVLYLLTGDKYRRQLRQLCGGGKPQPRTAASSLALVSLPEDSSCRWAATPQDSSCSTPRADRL
T1 sequence (Q15077 whole entry, the tested form may be a part): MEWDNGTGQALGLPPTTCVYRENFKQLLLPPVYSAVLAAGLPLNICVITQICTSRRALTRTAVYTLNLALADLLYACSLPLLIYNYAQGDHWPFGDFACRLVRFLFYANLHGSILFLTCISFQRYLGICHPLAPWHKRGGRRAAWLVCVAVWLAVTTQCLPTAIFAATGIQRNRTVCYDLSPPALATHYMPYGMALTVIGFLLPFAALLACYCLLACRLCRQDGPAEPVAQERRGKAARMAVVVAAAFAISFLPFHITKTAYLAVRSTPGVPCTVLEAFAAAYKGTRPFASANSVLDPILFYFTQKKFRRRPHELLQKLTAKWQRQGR
Chain of P2Y purinoceptor 2 (Homo sapiens) (P41231 whole entry): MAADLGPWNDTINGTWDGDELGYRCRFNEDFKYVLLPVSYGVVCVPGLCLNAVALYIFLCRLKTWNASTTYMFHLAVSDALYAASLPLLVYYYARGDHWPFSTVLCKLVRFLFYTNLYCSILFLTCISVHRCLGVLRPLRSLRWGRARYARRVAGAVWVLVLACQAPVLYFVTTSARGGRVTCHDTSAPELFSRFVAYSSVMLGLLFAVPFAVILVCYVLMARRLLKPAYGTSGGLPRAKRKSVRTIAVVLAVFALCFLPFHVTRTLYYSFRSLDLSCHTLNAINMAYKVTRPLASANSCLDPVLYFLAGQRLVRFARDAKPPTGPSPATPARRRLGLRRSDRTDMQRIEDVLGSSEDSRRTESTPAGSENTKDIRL

SMILES	Activity (P2Y purinoceptor 4 [2])	Activity [3]	EC50 (P2Y purinoceptor 6 [4]) [µM]	other results
O=c1ccn([C@@H]2O[C@H](COP(=O)(O)OP(=O)(O)OP(=O)(O)OC[C@H]3O[C@@H](n4ccc(=O)[nH]c4=O)[C@@H]4OC(Cc5ccccc5)O[C@@H]43)[C@@H](O)[C@H]2O)c(=O)[nH]1 (stereo partly specified)				EC50 [5]: 140 nM
O=c1ccn([C@@H]2O[C@H](COP(=O)(O)OP(=O)(O)S)[C@@H](O)[C@H]2O)c(=O)[nH]1 (stereo partly specified)				EC50 (P2Y purinoceptor 6 [6]): 28 nM
B[P@@](=O)(OC[C@H]1O[C@@H](n2ccc(=O)[nH]c2=O)[C@H](O)[C@@H]1O)OP(=O)(O)O				half-life [7]: 1020 min; half-life [8]: 1010 min
B[P@@](=O)(OC[C@H]1O[C@@H](n2cc(OC)c(=O)[nH]c2=O)[C@H](O)[C@@H]1O)OP(=O)(O)O	inactive	inactive		Ratio EC50 (P2Y purinoceptor 6 [1]): 19
O=c1ccn([C@@H]2O[C@H](COP(=O)(O)OP(=O)(O)OP(=O)(O)O)[C@@H](O)[C@H]2O)c(=O)[nH]1 [URIDINE TRIPHOSPHATE]				EC50 (P2Y purinoceptor 4 [9]): 900 nM
BP(=O)(OC[C@H]1O[C@@H](n2cc(OC)c(=O)[nH]c2=O)[C@H](O)[C@@H]1O)OP(=O)(O)O (stereo partly specified)				half-life [8]: 1010 min
B[P@](=O)(OC[C@H]1O[C@@H](n2cc(OC)c(=O)[nH]c2=O)[C@H](O)[C@@H]1O)OP(=O)(O)O	inactive	inactive	4.3	

Second part, led by results:

Activity (P2Y purinoceptor 4 [2])	Activity [3]	EC50 (P2Y purinoceptor 6 [4]) [µM]	SMILES	other results
inactive	inactive	0.06	B[P@@](=O)(OC[C@H]1O[C@@H](n2cc(OC)c(=O)[nH]c2=O)[C@H](O)[C@@H]1O)OP(=O)(O)OP(=O)(O)OC[C@H]1O[C@@H](n2cc(OC)c(=O)[nH]c2=O)[C@H](O)[C@@H]1O	Ratio EC50 (P2Y purinoceptor 6 [1]): 2.5
inactive	inactive	11.2	B[P@@](=O)(OC[C@H]1O[C@@H](n2cc(OC)c(=O)[nH]c2=O)[C@H](O)[C@@H]1O)OP(=O)(O)OP(=O)(O)O	
		20.1	B[P@](=O)(OC[C@H]1O[C@@H](n2cc(OC)c(=O)[nH]c2=O)[C@H](O)[C@@H]1O)O[P@@](=O)(O)OP(=O)(O)O	
inactive	inactive		B[P@](=O)(OC[C@H]1O[C@@H](n2cc(OC)c(=O)[nH]c2=O)[C@H](O)[C@@H]1O)OP(=O)(O)OP(=O)(O)O	
inactive	inactive	2.2	B[P@](=O)(OC[C@H]1O[C@@H](n2cc(OC)c(=O)[nH]c2=O)[C@H](O)[C@@H]1O)OP(=O)(O)OP(=O)(O)OC[C@H]1O[C@@H](n2cc(OC)c(=O)[nH]c2=O)[C@H](O)[C@@H]1O	
inactive	inactive	0.2	BP(=O)(OP(=O)(O)OC[C@H]1O[C@@H](n2cc(OC)c(=O)[nH]c2=O)[C@H](O)[C@@H]1O)OP(=O)(O)OC[C@H]1O[C@@H](n2cc(OC)c(=O)[nH]c2=O)[C@H](O)[C@@H]1O	
inactive	inactive	> 10	COc1cn([C@@H]2O[C@H](COP(=O)(O)OP(=O)(O)OP(=O)(O)OC[C@H]3O[C@@H](n4cc(OC)c(=O)[nH]c4=O)[C@H](O)[C@@H]3O)[C@@H](O)[C@H]2O)c(=O)[nH]c1=O	
